Laboratory results: ChEMBL document CHEMBL1137333, “Synthesis, radiosynthesis, and biological evaluation of carbon-11 labeled 2beta-carbomethoxy-3beta-(3'-((Z)-2-haloethenyl)phenyl)nortropanes: candidate radioligands for in vivo imaging of the serotonin transporter with positron emission tomography” (J Med Chem, 2006)

Assays:
Cynomolgus monkey [1] = assay: Ratio of uptake in occipital to cerebellum of anesthetized cynomolgus monkey after 65 mins; format: ADME, organism-based; conditions: in vivo
Procedure, shortened: (§1)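 Baseline microPET (Concorde P4) in anesthetized cynomolgus monkey after injection of the [11C]-labelled tracer. Regional time-activity curves were taken, and each region's uptake was divided by cerebellum uptake (low-SERT reference) at 65, 85 and 105 min postinjection.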

Cynomolgus monkey [2] = assay: Uptake in anesthetized cynomolgus monkey frontal after 3.5 mins; format: ADME, organism-based, Frontal cortex; conditions: in vivo
Procedure, shortened: (§2)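 Baseline microPET scan (P4 scanner) of anesthetized cynomolgus monkeys after injection of the carbon-11 labelled nortropane tracer. Two baseline studies were run per tracer. Radioactivity was followed over time in regional brain time-activity curves.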

Cynomolgus monkey [3] = assay: Uptake in anesthetized cynomolgus monkey pons after 9.5 mins; format: ADME, organism-based; conditions: in vivo
Procedure, shortened: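 Carbon-11 labelled tracer injected into anesthetized cynomolgus monkeys under baseline conditions. Regional brain radioactivity was followed by microPET (Concorde microPET P4) and expressed as time-activity curves for the brain regions. Two baseline studies were run per tracer. Tracer radiochemical purity and specific activity were determined by analytical HPLC at the time of injection.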

Cynomolgus monkey [4] = assay: Uptake in anesthetized cynomolgus monkey occipital after 22.5 mins; format: ADME, organism-based, Occipital cortex; conditions: in vivo, 0.375 h; procedure, shortened: as §2
Cynomolgus monkey [5] = assay: Uptake in anesthetized cynomolgus monkey pons after 85.0 mins; format: ADME, organism-based; conditions: in vivo
Procedure, shortened: (§3)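 Baseline microPET (Concorde P4) scan in anesthetized cynomolgus monkeys after injection of the carbon-11 labeled tracer, with no chase drug. Regional brain time-activity curves were followed over the scan. Tracer radiochemical purity and specific activity were determined by analytical HPLC at the time of injection.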

Cynomolgus monkey [6] = assay: Uptake in anesthetized cynomolgus monkey cerebellum after 15.5 mins; format: ADME, organism-based, Macaca mulatta; conditions: rhesus monkey, in vivo
Procedure, shortened: (§4)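 Baseline microPET (Concorde P4) regional brain time-activity curves in anesthetized cynomolgus monkey following injection of the [11C]-labelled tracer, with radioactivity followed over the scan.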

Cynomolgus monkey [7] = assay: Uptake in anesthetized cynomolgus monkey midbrain after 115.0 mins; format: ADME, organism-based; conditions: in vivo; procedure, shortened: as §2
Cynomolgus monkey [8] = assay: Uptake in anesthetized cynomolgus monkey midbrain after 0.5 mins; format: ADME, organism-based; conditions: in vivo; procedure, shortened: as §2
Cynomolgus monkey [9] = assay: Ratio of uptake in pons to cerebellum of anesthetized cynomolgus monkey after 105 mins; format: ADME, organism-based; conditions: in vivo, 1.75 h; procedure, shortened: as §1
Cynomolgus monkey [10] = assay: Uptake in anesthetized cynomolgus monkey putamen after 15.5 mins; format: ADME, organism-based; conditions: in vivo; procedure, shortened: as §3
Cynomolgus monkey [11] = assay: Uptake in anesthetized cynomolgus monkey medulla after 45.0 mins; format: ADME, organism-based, Medulla of organ; conditions: in vivo, 0.75 h; procedure, shortened: as §2
Cynomolgus monkey [12] = assay: Ratio of uptake in occipital to cerebellum of anesthetized cynomolgus monkey after 85 mins; format: ADME, organism-based; conditions: in vivo; procedure, shortened: as §1
Cynomolgus monkey [13] = assay: Uptake in anesthetized cynomolgus monkey pons after 18.5 mins; format: ADME, organism-based; conditions: in vivo; procedure, shortened: as §3
Cynomolgus monkey [14] = assay: Uptake in anesthetized cynomolgus monkey pons after 0.5 mins; format: ADME, organism-based; conditions: in vivo; procedure, shortened: as §2
Cynomolgus monkey [15] = assay: Uptake in anesthetized cynomolgus monkey medulla after 22.5 mins; format: ADME, organism-based, Medulla of organ; conditions: in vivo, 0.375 h; procedure, shortened: as §2
Cynomolgus monkey [16] = assay: Uptake in anesthetized cynomolgus monkey thalamus after 115.0 mins; format: ADME, organism-based; conditions: in vivo; procedure, shortened: as §3
Cynomolgus monkey [17] = assay: Uptake in anesthetized cynomolgus monkey cerebellum after 0.5 mins; format: ADME, organism-based; conditions: in vivo; procedure, shortened: as §4
Cynomolgus monkey [18] = assay: Uptake in anesthetized cynomolgus monkey medulla after 115.0 mins; format: ADME, organism-based, Medulla of organ; conditions: in vivo; procedure, shortened: as §2
Cynomolgus monkey [19] = assay: Uptake in anesthetized cynomolgus monkey caudate after 9.5 mins; format: ADME, organism-based, Caudate nucleus; conditions: in vivo; procedure, shortened: as §4
Cynomolgus monkey [20] = assay: Uptake in anesthetized cynomolgus monkey putamen after 65.0 mins; format: ADME, organism-based; conditions: in vivo; procedure, shortened: as §3
Cynomolgus monkey [21] = assay: Uptake in anesthetized cynomolgus monkey pons after 27.5 mins; format: ADME, organism-based; conditions: in vivo; procedure, shortened: as §3
Cynomolgus monkey [22] = assay: Ratio of uptake in medulla to cerebellum of anesthetized cynomolgus monkey after 105 mins; format: ADME, organism-based; conditions: in vivo, 1.75 h; procedure, shortened: as §1
Cynomolgus monkey [23] = assay: Ratio of uptake in frontal to cerebellum of anesthetized cynomolgus monkey after 85 mins; format: ADME, organism-based; conditions: in vivo; procedure, shortened: as §1
Cynomolgus monkey [24] = assay: Ratio of uptake in putamen to cerebellum of anesthetized cynomolgus monkey after 105 mins; format: ADME, organism-based; conditions: in vivo, 1.75 h; procedure, shortened: as §1
Cynomolgus monkey [25] = assay: Uptake in anesthetized cynomolgus monkey pons after 75.0 mins; format: ADME, organism-based; conditions: in vivo, 1.25 h; procedure, shortened: as §3
Cynomolgus monkey [26] = assay: Ratio of uptake in pons to cerebellum of anesthetized cynomolgus monkey after 65 mins; format: ADME, organism-based; conditions: in vivo; procedure, shortened: as §1
Cynomolgus monkey [27] = assay: Uptake in anesthetized cynomolgus monkey thalamus after 85.0 mins; format: ADME, organism-based; conditions: in vivo; procedure, shortened: as §3
Cynomolgus monkey [28] = assay: Uptake in anesthetized cynomolgus monkey pons after 45.0 mins; format: ADME, organism-based; conditions: in vivo, 0.75 h; procedure, shortened: as §3
Cynomolgus monkey [29] = assay: Uptake in anesthetized cynomolgus monkey cerebellum after 18.5 mins; format: ADME, organism-based, Macaca mulatta; conditions: rhesus monkey, in vivo; procedure, shortened: as §4
Cynomolgus monkey [30] = assay: Ratio of uptake in midbrain to cerebellum of anesthetized cynomolgus monkey after 65 mins; format: ADME, organism-based; conditions: in vivo; procedure, shortened: as §1
Cynomolgus monkey [31] = assay: Uptake in anesthetized cynomolgus monkey frontal after 15.5 mins; format: ADME, organism-based, Frontal cortex; conditions: in vivo; procedure, shortened: as §2
Cynomolgus monkey [32] = assay: Uptake in anesthetized cynomolgus monkey cerebellum after 2.5 mins; format: ADME, organism-based, Macaca mulatta; conditions: rhesus monkey, in vivo; procedure, shortened: as §4
Cynomolgus monkey [33] = assay: Uptake in anesthetized cynomolgus monkey occipital after 85.0 mins; format: ADME, organism-based, Macaca mulatta, Occipital cortex; conditions: rhesus monkey, in vivo; procedure, shortened: as §2
Cynomolgus monkey [34] = assay: Ratio of uptake in caudate to cerebellum of anesthetized cynomolgus monkey after 85 mins; format: ADME, organism-based; conditions: in vivo; procedure, shortened: as §1
Cynomolgus monkey [35] = assay: Uptake in anesthetized cynomolgus monkey midbrain after 105.0 mins; format: ADME, organism-based; conditions: in vivo, 1.75 h; procedure, shortened: as §2
Cynomolgus monkey [36] = assay: Uptake in anesthetized cynomolgus monkey medulla after 1.5 mins; format: ADME, organism-based, Medulla of organ; conditions: in vivo, 0.025 h; procedure, shortened: as §2
Cynomolgus monkey [37] = assay: Uptake in anesthetized cynomolgus monkey thalamus after 55.0 mins; format: ADME, organism-based; conditions: in vivo; procedure, shortened: as §3
Cynomolgus monkey [38] = assay: Uptake in anesthetized cynomolgus monkey occipital after 12.5 mins; format: ADME, organism-based, Macaca mulatta, Occipital cortex; conditions: rhesus monkey, in vivo; procedure, shortened: as §2
Cynomolgus monkey [39] = assay: Uptake in anesthetized cynomolgus monkey thalamus after 18.5 mins; format: ADME, organism-based; conditions: in vivo; procedure, shortened: as §3
Cynomolgus monkey [40] = assay: Uptake in anesthetized cynomolgus monkey pons after 55.0 mins; format: ADME, organism-based; conditions: in vivo; procedure, shortened: as §3
Cynomolgus monkey [41] = assay: Uptake in anesthetized cynomolgus monkey caudate after 115.0 mins; format: ADME, organism-based, Caudate nucleus; conditions: in vivo; procedure, shortened: as §4
Cynomolgus monkey [42] = assay: Uptake in anesthetized cynomolgus monkey midbrain after 27.5 mins; format: ADME, organism-based; conditions: in vivo; procedure, shortened: as §2
Cynomolgus monkey [43] = assay: Ratio of uptake in occipital to cerebellum of anesthetized cynomolgus monkey after 105 mins; format: ADME, organism-based; conditions: in vivo, 1.75 h; procedure, shortened: as §1
Cynomolgus monkey [44] = assay: Uptake in anesthetized cynomolgus monkey medulla after 9.5 mins; format: ADME, organism-based, Medulla of organ; conditions: in vivo; procedure, shortened: as §2
Cynomolgus monkey [45] = assay: Uptake in anesthetized cynomolgus monkey cerebellum after 3.5 mins; format: ADME, organism-based; conditions: in vivo; procedure, shortened: as §4
Cynomolgus monkey [46] = assay: Uptake in anesthetized cynomolgus monkey thalamus after 45.0 mins; format: ADME, organism-based; conditions: in vivo, 0.75 h; procedure, shortened: as §3
Cynomolgus monkey [47] = assay: Uptake in anesthetized cynomolgus monkey occipital after 4.5 mins; format: ADME, organism-based, Occipital cortex; conditions: in vivo, 0.075 h; procedure, shortened: as §2
Cynomolgus monkey [48] = assay: Uptake in anesthetized cynomolgus monkey pons after 3.5 mins; format: ADME, organism-based; conditions: in vivo; procedure, shortened: as §3
Cynomolgus monkey [49] = assay: Ratio of uptake in thalamus to cerebellum of anesthetized cynomolgus monkey after 65 mins; format: ADME, organism-based; conditions: in vivo; procedure, shortened: as §1
Cynomolgus monkey [50] = assay: Uptake in anesthetized cynomolgus monkey putamen after 27.5 mins; format: ADME, organism-based; conditions: in vivo; procedure, shortened: as §3
Cynomolgus monkey [51] = assay: Uptake in anesthetized cynomolgus monkey medulla after 105.0 mins; format: ADME, organism-based, Medulla of organ; conditions: in vivo, 1.75 h; procedure, shortened: as §2
Cynomolgus monkey [52] = assay: Ratio of uptake in caudate to cerebellum of anesthetized cynomolgus monkey after 65 mins; format: ADME, organism-based; conditions: in vivo; procedure, shortened: as §1
Cynomolgus monkey [53] = assay: Uptake in anesthetized cynomolgus monkey putamen after 2.5 mins; format: ADME, organism-based; conditions: in vivo; procedure, shortened: as §3
Cynomolgus monkey [54] = assay: Uptake in anesthetized cynomolgus monkey frontal after 9.5 mins; format: ADME, organism-based, Frontal cortex; conditions: in vivo; procedure, shortened: as §2
Cynomolgus monkey [55] = assay: Uptake in anesthetized cynomolgus monkey putamen after 6.5 mins; format: ADME, organism-based; conditions: in vivo; procedure, shortened: as §3

`[11CH3]OC(=O)[C@@H]1C2CCC(C[C@@H]1c1cccc(/C=C/I)c1)N2` (stereo not given in full) gave a Ratio (Cynomolgus monkey [1]) of 0.9, a Drug uptake (Cynomolgus monkey [2]) of 1.21 and a Drug uptake (Cynomolgus monkey [3]) of 4.69. The Drug uptake (Cynomolgus monkey [4]) was 5.01, the Drug uptake (Cynomolgus monkey [5]) was 5.86 and the Drug uptake (Cynomolgus monkey [6]) was 5.73. For the same compound, the Drug uptake (Cynomolgus monkey [7]) was 7.23, the Drug uptake (Cynomolgus monkey [8]) was 0.01 and the Ratio (Cynomolgus monkey [9]) was 1.8. For the same compound, the Drug uptake (Cynomolgus monkey [10]) was 6.17, the Drug uptake (Cynomolgus monkey [11]) was 7.21 and the Ratio (Cynomolgus monkey [12]) was 1. For the same compound, the Drug uptake (Cynomolgus monkey [13]) was 5.52, the Drug uptake (Cynomolgus monkey [14]) was 0.01 and the Drug uptake (Cynomolgus monkey [15]) was 6.95. For the same compound, the Drug uptake (Cynomolgus monkey [16]) was 6.16, the Drug uptake (Cynomolgus monkey [17]) was 0.01 and the Drug uptake (Cynomolgus monkey [18]) was 6.11. It also gave a Drug uptake (Cynomolgus monkey [19]) of 4.12, a Drug uptake (Cynomolgus monkey [20]) of 7.06 and a Drug uptake (Cynomolgus monkey [21]) of 5.94. It also gave a Ratio (Cynomolgus monkey [22]) of 2.1, a Ratio (Cynomolgus monkey [23]) of 1.1 and a Ratio (Cynomolgus monkey [24]) of 2.1. For the same compound, the Drug uptake (Cynomolgus monkey [25]) was 5.92, the Ratio (Cynomolgus monkey [26]) was 1.4 and the Drug uptake (Cynomolgus monkey [27]) was 6.65. It also gave a Drug uptake (Cynomolgus monkey [28]) of 6.02, a Drug uptake (Cynomolgus monkey [29]) of 5.74 and a Ratio (Cynomolgus monkey [30]) of 1.7. The Drug uptake (Cynomolgus monkey [31]) was 3.69, the Drug uptake (Cynomolgus monkey [32]) was 1.2 and the Drug uptake (Cynomolgus monkey [33]) was 4. It also gave a Ratio (Cynomolgus monkey [34]) of 1.5, a Drug uptake (Cynomolgus monkey [35]) of 7.34 and a Drug uptake (Cynomolgus monkey [36]) of 0.39. It also gave a Drug uptake (Cynomolgus monkey [37]) of 7.12, a Drug uptake (Cynomolgus monkey [38]) of 4.52 and a Drug uptake (Cynomolgus monkey [39]) of 6.41. It also gave a Drug uptake (Cynomolgus monkey [40]) of 6.13, a Drug uptake (Cynomolgus monkey [41]) of 4.84 and a Drug uptake (Cynomolgus monkey [42]) of 7.14. For the same compound, the Ratio (Cynomolgus monkey [43]) was 1.1, the Drug uptake (Cynomolgus monkey [44]) was 6.22 and the Drug uptake (Cynomolgus monkey [45]) was 2.19. For the same compound, the Drug uptake (Cynomolgus monkey [46]) was 7.14, the Drug uptake (Cynomolgus monkey [47]) was 2.44 and the Drug uptake (Cynomolgus monkey [48]) was 1.79. For the same compound, the Ratio (Cynomolgus monkey [49]) was 1.6, the Drug uptake (Cynomolgus monkey [50]) was 6.94 and the Drug uptake (Cynomolgus monkey [51]) was 6.25. For the same compound, the Ratio (Cynomolgus monkey [52]) was 1.3, the Drug uptake (Cynomolgus monkey [53]) was 1.14 and the Drug uptake (Cynomolgus monkey [54]) was 3.33. The Drug uptake (Cynomolgus monkey [55]) was 4.68.
